Usually inhibition in vivo stands for the percentage by which the read-out fell short of the control.

This passage reports Drug metabolism, Activity and inhibition in vivo results from ChEMBL document CHEMBL4396876, “Antisulfatase, Osteogenic, and Anticancer Activities of Steroid Sulfatase Inhibitor EO-33 in Mice” (J Med Chem, 2019).

A short description of data set [1]: Drug level in Balb/c mouse treated with 2-{[4-({(Furan-2-ylmethyl)[(5-methylthiophen-2-yl)-methyl]amino}methyl)phenyl]carbonyl}-1,2,3,4-tetrahydroisoquinolin-7-yl Sulfamate assessed as metabolite formation at 30 mg/kg, sc administered as single dose using MC/EtOH formulation by LC-MS/MS analysis. Conditions: in vivo. Type of data set: ADME, organism-based. A digest of the protocol:
(§1)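 Phenol metabolite EO-29 measured by LC-MS/MS in plasma of female Balb/c mice fasted 8 h, then given a single 30 mg/kg dose of the sulfamate in MC:EtOH (92:8), 0.1 mL, SC or by gavage. Sampled at 1, 3, 7, 12 and 24 h by cardiac puncture (2–3 mice/group).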

A short description of data set [2]: Drug level in Balb/c mouse treated with 2-{[4-({(Furan-2-ylmethyl)[(5-methylthiophen-2-yl)-methyl]amino}methyl)phenyl]carbonyl}-1,2,3,4-tetrahydroisoquinolin-7-yl Sulfamate assessed as metabolite formation at 30 mg/kg, po administered via gavage as single dose using MC/EtOH formulation by LC-MS/MS analysis. Type of data set: ADME, organism-based. Conditions: in vivo. The method, boiled down:
as §1

The test system of data set [3] is Mus musculus. The experiment in a line: Osteogenic activity in ovariectomized-induced C57BL/6 mouse model of osteoporosis assessed as recovery of tibia calcium content at 5 ug/kg, sc treated for 70 days by Triple Quad ICP-MS analysis relative to control. In kind it is functional. A digest of the protocol:
(§2)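 Female C57BL/6 mice (63–70 days) ovariectomized under isoflurane; sham controls kept. 8/group, dosed SC in 0.1 mL MC:EtOH (92:8) for 70 days. Tibias excised and weighed (mg/g body weight). Calcium measured by ICP-MS after calcination at 600 °C for 6 h and HNO3 microwave digestion; expressed as mg/g tibia.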

The subject of data set [4] is Mus musculus. The experiment in a line: Osteogenic activity in ovariectomized-induced C57BL/6 mouse model of osteoporosis assessed as recovery of tibia weight at 5 ug/kg, sc treated for 70 days relative to control. In kind it is functional. The method, boiled down: as §2
Data set [5] has as its system Mus musculus. The data set can be described thus: In vivo inhibition of STS in ovariectomized Balb/c mouse assessed as reduction in E1S-stimulated uterus weight at 5 mg/kg, sc administered once daily starting from day 2 to day 10 using MC/EtOH formulation and E1S addition on day 5 to 10 measured on day 11 relative to control. Type of data set: functional. The method, boiled down: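 Female Balb/c mice (15–20 g) ovariectomized under isoflurane, 5/group. Inhibitor given SC in 0.1 mL MC:EtOH (92:8) on days 2–10. E1S (2 µg/mouse, BID) or E1 (0.06 µg/mouse, ID) given SC on days 5–10. Vehicle controls included. Uterus dissected and weighed on day 11. Means ± SEM.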

Data set [6] relates to Mus musculus. The data set can be described thus: Ex vivo inhibition of STS in ovariectomized Balb/c mouse liver homogenates assessed as reduction in transformation of [3H]-E1S into [3H]-E1 at 5 mg/kg, sc administered once daily starting from day 2 to day 10 using MC/EtOH formulation and E1S addition on day 5 to 10 measured on day 11 by liquid scintillation counting method relative to control. In kind it is functional. The method, boiled down: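 Livers collected on day 11 from the OVX Balb/c uterotrophic protocol and homogenized in cold pH 7.4 phosphate buffer with protease inhibitors. 2000 g supernatant, 100 or 500 µg protein, incubated with [3H]-E1S/E1S (final 1 µM) in PBS for 2 h at 37 °C. Xylene extraction, then scintillation counting of both phases. Result given as % E1 formed. Triplicate.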

Data set [7] can be described thus: Hepatotoxicity in ovariectomized-induced C57BL/6 mouse model of osteoporosis assessed as effect on liver weight at 1 mg/kg, sc administered 6 days per week for 70 days measured post last dose by necropsy analysis. In kind it is toxicity, organism-based. The settings on record: in vivo.
Data set [8] deals with Mus musculus. The experiment in a line: Osteogenic activity in ovariectomized-induced C57BL/6 mouse model of osteoporosis assessed as recovery of tibia calcium content at 1 mg/kg, sc administered 6 days per week for 70 days by Triple Quad ICP-MS analysis relative to control. In kind it is functional. A digest of the protocol: as §2
A short description of data set [9]: Toxicity in ovariectomized-induced C57BL/6 mouse model of osteoporosis assessed as effect on body weight at 1 mg/kg, sc administered 6 days per week for 70 days measured post last dose. In kind it is organism-based. The settings on record: in vivo. A digest of the protocol:
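Female C57BL/6 mice, 63-70 days old, ovariectomized under isoflurane (sham-operated controls), randomized by weight into groups of 8. Treated SC in 0.1 mL MC:EtOH (92:8) over 70 days; sham and OVX controls received vehicle alone. Mice weighed at the end of the protocol before necropsy.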

Data set [10] has as its system Mus musculus. The experiment in a line: Estrogenic activity in ovariectomized-induced C57BL/6 mouse model of osteoporosis assessed as stimulation of uterus weight at 1 mg/kg, sc administered 6 days per week for 70 days measured post last dose by necropsy analysis. In kind it is ADME, organism-based. Conditions: in vivo.
For data set [11], the system named is Mus musculus. The data set can be described thus: Osteogenic activity in ovariectomized-induced C57BL/6 mouse model of osteoporosis assessed as recovery of tibia weight at 1 mg/kg, sc administered 6 days per week for 70 days relative to control. In kind it is functional. The method, boiled down: as §2

For `Cc1ccc(CN(Cc2ccc(C(=O)N3CCc4ccc(O)cc4C3)cc2)Cc2ccco2)s1`, the Drug metabolism result in data set [1] and in data set [2] was “Metabolite_Detected” throughout.

In the case of `C[C@]12CC[C@@H]3c4ccc(O)cc4CC[C@H]3[C@@H]1CC[C@@H]2O` [ESTRADIOL], the Activity with Mus musculus [3] and with Mus musculus [4] was 100% throughout.

Regarding `COc1cc2c(cc1OS(N)(=O)=O)CC[C@@H]1[C@@H]2CC[C@@]2(C)[C@H]1CC[C@@]2(O)Cc1ccccc1`, the inhibition in vivo at 5 mg/kg in the data set on Mus musculus [5] is 71%; in the data set with Mus musculus [6], 100%.

On to `O=C(c1ccc(OCCN2CCCCC2)cc1)c1c(-c2ccc(O)cc2)sc2cc(O)ccc12` [RALOXIFENE], for which the Activity entry in [7] was “Non-Toxic”; in the data set with Mus musculus [8], 100%; in [9], “Non-Toxic”; with Mus musculus [10] it was “Toxic”; with Mus musculus [11], 100%.
